Here are results for ten compounds from ChEMBL document CHEMBL1136360, “2,5-disubstituted 3,4-dihydro-2H-benzo[b][1,4]thiazepines as potent and selective V2 arginine vasopressin receptor antagonists” (Bioorg Med Chem Lett, 2003).

For assay [1], the target named is T1, Vasopressin V1a receptor (Homo sapiens, UniProt P37288). The experiment in a line: Ability to displace [3H]arginine vasopressin in cloned human V1a receptor. The method, boiled down:
(§1)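 Radioligand displacement of 3H-arginine vasopressin from cloned human V1a or V2 receptors. Single-concentration lines are read as percent inhibition at […].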

In assay [2] the target is T2, Vasopressin V2 receptor (Homo sapiens, UniProt P30518). The experiment in a line: Ability to displace [3H]arginine vasopressin in cloned human V2 receptor. The essentials: as §1
The target of assay [3] is T1, Vasopressin V1a receptor. As to the kind of experiment: Inhibition of vasopressin induced calcium […] in human V1a receptor expressing cells. In kind it is functional. The method, boiled down: (§2)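 Functional antagonism in cells expressing the human receptor. For V2, inhibition of vasopressin-induced cAMP accumulation. For V1a, inhibition of vasopressin-induced calcium mobilization.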

Assay [4] deals with T2, Vasopressin V2 receptor. As to the kind of experiment: Inhibition of vasopressin induced cAMP accumulation in human V2 receptor expressing cells. In kind it is functional. The method, boiled down: as §2
In assay [5] the test system is Rattus norvegicus. As to the kind of experiment: Effect on urine volume at a dose of 100 mg/kg in hydrated 10 male rats was determined.
Assay [6] relates to Rattus norvegicus. As to the kind of experiment: Effect on urine osmolality at a dose of 10 mg/kg in hydrated 10 male rats was determined. In kind it is functional. The method, boiled down: (§3)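 Conscious, hydrated male Sprague–Dawley rats dosed orally with test compound in 0.5% hydroxypropyl-methylcellulose vehicle, or with vehicle alone (3–100 mg/kg). Urine collected over 4 h. Urine volume (mL) and osmolality (mOsmol/Kg) reported as mean with error, about 10 animals per group. Significance judged at p<0.05 versus vehicle.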

For assay [7], the system named is Rattus norvegicus. The experiment in a line: Effect on urine osmolality at a dose of 3 mg/kg in hydrated 10 male rats was determined. It counts as functional. The method, boiled down: as §3
Assay [8] deals with Rattus norvegicus. As to the kind of experiment: Effect on urine osmolality at a dose of 100 mg/kg in hydrated 10 male rats was determined. It counts as functional. The method, boiled down:
as §3

In assay [9] the test system is Rattus norvegicus. As to the kind of experiment: Effect on urine volume at a dose of 10 mg/kg in hydrated 10 male rats was determined. It counts as functional. The method, boiled down:
as §3

In assay [10] the test system is Rattus norvegicus. The experiment in a line: Effect on urine volume at a dose of 30 mg/kg in hydrated 10 male rats was determined. In kind it is functional. The method, boiled down:
as §3

The test system of assay [11] is Rattus norvegicus. The experiment in a line: Effect on urine volume at a dose of 3 mg/kg in hydrated 10 male rats was determined. In kind it is functional. The method, boiled down: as §3
For assay [12], the system named is Rattus norvegicus. The experiment in a line: Effect on urine osmolality at a dose of 30 mg/kg in hydrated 10 male rats was determined. In kind it is functional. The essentials:
as §3

A word on the IC50: it is the midpoint of a concentration-inhibition curve.

T1 sequence (P37288 whole entry): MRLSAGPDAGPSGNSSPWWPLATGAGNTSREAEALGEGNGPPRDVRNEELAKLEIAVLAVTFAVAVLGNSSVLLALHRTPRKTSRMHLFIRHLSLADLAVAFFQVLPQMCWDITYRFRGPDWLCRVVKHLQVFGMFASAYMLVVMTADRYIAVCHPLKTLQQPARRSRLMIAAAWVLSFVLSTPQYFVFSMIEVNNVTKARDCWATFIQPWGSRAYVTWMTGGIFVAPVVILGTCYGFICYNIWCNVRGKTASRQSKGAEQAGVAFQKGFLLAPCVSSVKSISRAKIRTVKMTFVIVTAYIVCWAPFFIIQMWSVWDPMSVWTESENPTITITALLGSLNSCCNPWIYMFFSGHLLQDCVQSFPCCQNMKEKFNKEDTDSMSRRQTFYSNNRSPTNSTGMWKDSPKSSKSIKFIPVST
T2 sequence (P30518 whole entry): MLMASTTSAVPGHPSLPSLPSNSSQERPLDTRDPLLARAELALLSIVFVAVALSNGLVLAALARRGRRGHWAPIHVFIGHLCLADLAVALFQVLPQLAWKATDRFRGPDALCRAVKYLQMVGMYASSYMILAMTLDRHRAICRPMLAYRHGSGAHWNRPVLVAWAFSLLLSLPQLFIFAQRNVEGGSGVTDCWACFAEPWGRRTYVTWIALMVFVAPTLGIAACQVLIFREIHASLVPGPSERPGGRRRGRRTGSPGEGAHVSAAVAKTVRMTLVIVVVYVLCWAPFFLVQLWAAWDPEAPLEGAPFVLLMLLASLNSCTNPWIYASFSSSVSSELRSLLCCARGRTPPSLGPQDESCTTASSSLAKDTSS

Consider `CN(C)CC1CCN(C(=O)c2ccc(NC(=O)c3ccccc3-c3ccccc3)cc2)c2ccccc2S1` (centres undefined), for which the IC50 is 1200 nM in [1] and 430 nM in [2].
Turning to `O=C(O)CC[C@H]1CCN(C(=O)c2ccc(NC(=O)c3ccccc3-c3ccccc3)cc2)c2ccccc2S1`, the IC50 in assay [1] amounted to 140 nM; in assay [3], 2010 nM; in assay [2] it was 15 nM; in assay [4] it was 30 nM.
With `O=C(Nc1ccc(C(=O)N2CCC(CCS(=O)(=O)O)Sc3ccccc32)cc1)c1ccccc1-c1ccccc1` (centres undefined), the IC50 in [1] stood at 1150 nM.
Turning to `O=C(Nc1ccc(C(=O)N2CCC(CCF)Sc3ccccc32)cc1)c1ccccc1-c1ccccc1` (centres undefined), the IC50 in assay [1] came to 180 nM; in [2] it was 85 nM.
On the same counts, the results for `O=C(Nc1ccc(C(=O)N2CCC(CC(F)F)Sc3ccccc32)cc1)c1ccccc1-c1ccccc1` (centres undefined) are 160 nM and 100 nM.
`O=C(O)CC[C@@H]1CCN(C(=O)c2ccc(NC(=O)c3ccccc3-c3ccccc3)cc2)c2ccccc2S1`: the IC50 in assay [1] was found to be 314 nM; in [3] it was 4630 nM; in [2], 16 nM; in assay [4], 40 nM.
`O=C(O)C[C@@H]1CCN(C(=O)c2ccc(NC(=O)c3ccccc3-c3ccccc3)cc2)c2ccccc2S1`: the Urine volume in [5] is 13.8 mL; in assay [9] it was 7.3 mL; in assay [10], 15.7 mL; in assay [11] it was 2.2 mL. Further, the Urine osmolality in [6] is recorded as 299 mOsmol kg-1; in assay [7], 529 mOsmol kg-1; in assay [8] it was 177 mOsmol kg-1; in assay [12], 161 mOsmol kg-1. Besides, the IC50 in [1] came out at 1140 nM; in assay [3], 1760 nM; in [2] it was 8 nM; in [4], 30 nM.
As to `O=C(Nc1ccc(C(=O)N2CCC(CCO)Sc3ccccc32)cc1)c1ccccc1-c1ccccc1` (centres undefined), the IC50 was 97 nM in [1], 150 nM in assay [3], 8 nM in [2] and 100 nM in assay [4].
`O=C(O)CC1CCN(C(=O)c2ccc(NC(=O)c3ccccc3-c3ccccc3)cc2)c2ccccc2S1` (centres undefined): the IC50 in [1] was determined as 729 nM; in [3], 740 nM; in assay [2] it was 7 nM; in assay [4], 40 nM.
In the case of `O=C(O)C[C@H]1CCN(C(=O)c2ccc(NC(=O)c3ccccc3-c3ccccc3)cc2)c2ccccc2S1`, the half-maximal inhibitory concentration (IC50) in assay [1] was determined as 440 nM; in assay [3] it was 2130 nM; in assay [2] it was 7 nM; in assay [4] it was 36 nM.
